Key:
Type in all cases: functional
Rattus norvegicus [1] = assay: Antiinflammatory activity was assessed by the ability to improve the adjuvant induced arthritis in left secondary lesion in rats at oral doses, 33 mg/kg (volume change in the injected paw measured from day 9 to day 18)
Cavia porcellus [2] = species on record: Cavia porcellus; assay: Tested for effect on the production of Lipoxygenase (LO) metabolite, 5,12-diHETE in guinea pig peritoneal polymorphonuclear neutrophils at 30 uM concentration
Method in brief: (§1)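 Guinea pig peritoneal PMNs were incubated with [14C]arachidonic acid and stimulated with calcium ionophore A23187. Compounds were tested at 30 μM in 0.1 N NaOH–Krebs Ringer bicarbonate buffer. Radiolabeled cyclooxygenase and lipoxygenase products were identified by HPLC and GC-MS, separated by TLC and quantified by automatic scanning.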

Rattus norvegicus [3] = assay: Ability to improve the adjuvant induced arthritis in right secondary lesion in rats at oral doses, 33 mg/kg
Method in brief: (§2)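 Female Sprague–Dawley rats (150–170 g), six per group. Arthritis induced by subcutaneous plantar injection of 0.125 mg killed tubercle bacillus in liquid paraffin into the right hind paw. Dosing was 33 mg/kg orally, daily for 14 days, starting the day before adjuvant. Paw volumes were measured by mercury plethysmography every 2–3 days over 18 days. Primary lesion: right paw, days 0–8. Secondary lesions: right and left (uninjected) paws, days 9–18. Areas under the time-course curves were compared with controls by ANOVA.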

Cavia porcellus [4] = species on record: Cavia porcellus; assay: Tested for effect on the production of cyclooxygenase (COX) metabolite, TXB2 of arachidonic acid in guinea pig peritoneal polymorphonuclear neutrophils at 30 uM concentration; method in brief: as §1
Cavia porcellus [5] = species on record: Cavia porcellus; assay: Tested for effect on the production of Lipoxygenase (LO) metabolite, 5-HETE in guinea pig peritoneal polymorphonuclear neutrophils at 30 uM concentration; method in brief: as §1
Cavia porcellus [6] = species on record: Cavia porcellus; assay: Tested for effect on the production of cyclooxygenase (COX) metabolite, PGF2-alpha (prostaglandin F2-alpha) of arachidonic acid in guinea pig peritoneal polymorphonuclear neutrophils at 30 uM concentration; method in brief: as §1
Rattus norvegicus [7] = assay: Antiinflammatory activity was assessed by the ability to improve the adjuvant induced arthritis in right primary lesion in rats at oral doses, 33 mg/kg (volume change in the injected paw measured from day 0 to day 8); method in brief: as §2
Rattus norvegicus [8] = species on record: Rattus norvegicus; assay: Antiinflammatory activity was assessed improvement of adjuvant induced arthritis in rats, determined by joint mobility of the paw; parameters: concentration or dose not given beside the values
Method in brief: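 Adjuvant arthritis was induced in female Sprague–Dawley rats (150–170 g, groups of six) by right-hind-paw plantar injection of killed tubercle bacillus in paraffin. Treatment was 33 mg/kg orally, daily for 14 days, starting the day before adjuvant. Joint involvement was scored as the angle through which the hind paws moved easily, given as percent change versus nontreated controls.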

Cavia porcellus [9] = species on record: Cavia porcellus; assay: Tested for effect on the production of cyclooxygenase (COX) metabolite, PGE-2 (prostaglandin E2) of arachidonic acid in guinea pig peritoneal polymorphonuclear neutrophils at 30 uM concentration; method in brief: as §1

Row | Compound | Reduction (Rattus norvegicus [1]) [%] | Reduction (Cavia porcellus [2]) [%] | Reduction (Rattus norvegicus [3]) [%] | Reduction (Cavia porcellus [4]) [%] | Reduction (Cavia porcellus [5]) [%] | Reduction (Cavia porcellus [6]) [%] | Reduction (Rattus norvegicus [7]) [%] | Reduction (Rattus norvegicus [8]) [%] | Reduction (Cavia porcellus [9]) [%]
1 | O=C1Oc2ccc(C(=O)c3cccs3)cc2/C1=C/c1ccc(C(F)(F)F)cc1 | 15 | 68 | 19 | 95 | 67 | 67 | 3 | 4 | 79
2 | O=C(c1ccc2c(c1)C(C(=O)Nc1ccccc1)C(=O)O2)c1cccs1 (configuration not stated) | 25 | 85 | 6 | 93 | 94 | 86 | 8 | 1 | 93
3 | CC1(C)C(=O)Oc2ccc(C(=O)c3cccs3)cc21 | 50 | 49 | 36 | 81 | 52 | -37 | 28 | 44 | 81
4 | CCCC(C(=O)O)c1cc(C(=O)c2cccs2)ccc1O (configuration not stated) | 52 | -42 | 30 | 86 | -33 | 50 | 26 | 33 | 87
5 | CC1C(=O)Oc2ccc(C(=O)c3ccc(F)cc3)cc21 (configuration not stated) | 31 | -25 | 10 | 76 | 6 | 47 | 5 | -1 | 46
6 | O=C(O)/C(=C\c1ccccc1)c1cc(C(=O)c2cccs2)ccc1O | -15 |  | 11 |  |  |  | 15 | 5 | 
7 | C=CCc1cc(C(=O)c2cccs2)cc2c1OC(=O)C2C (configuration not stated) | 17 | -24 | 6 | 93 | 14 | 77 | 1 | 5 | 88
8 | CC1C(=O)Oc2ccc(C(=O)c3cccs3)cc21 (configuration not stated) | 48 | 39 | 40 | 67 | 37 | 15 | 31 | 31 | 61
9 | O=C(c1ccc(O)c(C(Cc2ccccc2)C(=O)O)c1)c1cccs1 (configuration not stated) | 10 |  | 30 |  |  |  | 29 | 6 | 
10 | CCC(CC)(C(=O)O)c1cc(C(=O)c2cccs2)ccc1OC | 42 |  | 16 |  |  |  | -11 | 42 | 
11 | CC1C(=O)Oc2ccc(C(=O)c3ccco3)cc21 (configuration not stated) | 25 | 3 | 12 | 81 | 20 |  | -5 | 2 | 81
12 | COc1ccc(C(=O)c2ccc(O)c(C(C)C(=O)O)c2)cc1 (configuration not stated) | 22 | -10 | 31 | 89 | 5 | 58 | 12 | 7 | 
13 | CCC(C(=O)O)c1cc(C(=O)c2cccs2)ccc1O (configuration not stated) | 76 | -33 | 64 | 92 | 16 | 65 | 20 | 60 | 
14 | COc1ccc(C(=O)c2ccc3c(c2)C(C)C(=O)O3)cc1 (configuration not stated) | 22 | 44 | 5 | 70 | 50 | 51 | -9 | -9 | 

From ChEMBL document CHEMBL1123839, “5-Acyl-3-substituted-benzofuran-2(3H)-ones as potential antiinflammatory agents” (1987)
